Laboratory results taken from ChEMBL document CHEMBL1123791, “3'-substituted 2',3'-dideoxynucleoside analogues as potential anti-HIV (HTLV-III/LAV) agents” (J Med Chem, 1987).

How the values were obtained:
MT4 [1] = test: Toxicity was determined by evaluation of cluster morphology and reclustering properties in mock infected MT-4 cells at 5 uM concentration; format: cell-based; details: human, mt4, 5 µM
How it was run: (§1)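 Mock-infected MT4 cells were seeded at 2.5×10^5 cells/mL with compound at 125–0.00032 µM and cultured 5 days at 37 °C. Cluster morphology was scored microscopically, then cells were dispersed by pipetting and reclustering read after 4 h. Scoring: ++ >90%, + 10–40%, − <10% toxicity.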

MT4 [2] = test: Toxicity was determined by evaluation of cluster morphology and reclustering properties in mock infected MT-4 cells at 125 uM concentration; format: cell-based; details: human, mt4, 125 µM
MT4 [3] = test: Toxicity was determined by evaluation of cluster morphology and reclustering properties in mock infected MT-4 cells at 0.2 uM concentration; format: cell-based; details: human, mt4, 0.2 µM
MT4 [4] = test: Protection was determined by evaluation of cluster morphology and reclustering properties in […] MT-4 cells at 0.2 uM concentration; format: functional, Homo sapiens
MT4 [5] = test: Protection was determined by evaluation of cluster morphology and reclustering properties in […] MT-4 cells at 5 uM concentration.; format: functional, Homo sapiens
How it was run: (§2)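 MT4 cells infected with HIV (300 CCID50/well) were seeded at 2.5×10^5 cells/mL with compound at 125, 5, 0.2, 0.008 or 0.00032 µM and kept 5 days at 37 °C. Clusters were scored microscopically, dispersed by pipetting, and reclustering assessed after 4 h at 37 °C. Scoring: +++ >90% protection.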

ATH-8 cell line [6] = test: Required dose to reduce viability of normal uninfected ATH8 cells.; format: functional; details: Homo sapiens, read-out: ID50 (the source's name)
MT4 [7] = test: Toxicity was determined by evaluation of cluster morphology and reclustering properties in mock infected MT-4 cells at 125 uM concentration; Range is 10-40; format: cell-based; details: human, mt4, 125 µM; how it was run: as §1
MT4 [8] = test: Protection was determined by evaluation of cluster morphology and reclustering properties in mock infected MT-4 cells at 125 uM concentration; Range is 10-40; format: functional, Homo sapiens; details: in the assay text read “HIV infected” for “mock infected”; how it was run: as §2
ATH-8 cell line [9] = test: Protection of ATH8 cells against the cytopathic effect of HIV.; format: functional; details: Homo sapiens, read-out: ED50 (the source's name)
MT4 [10] = test: Protection was determined by evaluation of cluster morphology and reclustering properties in […] at 0.008 uM concentration.; format: functional, Homo sapiens
MT4 [11] = test: Protection was determined by evaluation of cluster morphology and reclustering properties in mock infected MT-4 cells at 125 uM concentration; format: functional, Homo sapiens; details: in the assay text read “HIV infected” for “mock infected”; how it was run: as §2
[12] = Therapeutic index (Ratio = ID50/ED50).
MT4 [13] = test: Protection was determined by evaluation of cluster morphology and reclustering properties in […] MT-4 cells at 0.2 uM concentration; Range is 40-60; format: functional, Homo sapiens; how it was run: as §2
MT4 [14] = test: Protection was determined by evaluation of cluster morphology and reclustering properties in […] MT-4 cells at 5 uM concentration; Range is 10-40; format: functional, Homo sapiens; how it was run: as §2
MT4 [15] = test: Toxicity was determined by evaluation of cluster morphology and reclustering properties in mock infected MT-4 cells at 0.008 uM concentration; format: cell-based; details: human, mt4, 0.008 µM; how it was run: as §1
MT4 [16] = test: Toxicity was determined by evaluation of cluster morphology and reclustering properties in mock infected MT-4 cells at 0.00032 uM concentration; format: cell-based; details: human, mt4, 0.00032 µM; how it was run: as §1
MT4 [17] = test: Protection was determined by evaluation of cluster morphology and reclustering properties in […] MT-4 cells at 0.00032 uM concentration; format: functional, Homo sapiens; how it was run: as §2

Row | Structure (SMILES) | EC50 (ATH-8 cell line [9]) [µM] | Toxicity (MT4 [1]) [%] | Toxicity (MT4 [2]) [%] | Toxicity (MT4 [3]) [%] | Protection (MT4 [4]) [%] | Protection (MT4 [5]) [%] | IC50 (ATH-8 cell line [6]) [µM] | Toxicity (MT4 [7]) [%] | Protection (MT4 [8]) [%] | Protection (MT4 [10]) [%] | Protection (MT4 [11]) [%] | selectivity ratio [12] | Protection (MT4 [13]) [%] | Protection (MT4 [14]) [%] | Toxicity (MT4 [15]) [%] | Toxicity (MT4 [16]) [%] | Toxicity (MT4 [1]; 5 µM) [%] | Toxicity (MT4 [2]; 125 µM) [%] | Protection (MT4 [17]) [%]
1 | Nc1ncnc2c1ncn2[C@H]1C[C@H](F)[C@@H](CO)O1 | – | < 10 | < 10 | < 10 | – | – | – | – | – | – | – | – | – | – | – | – | – | – | –
2 | Cc1cn(C2CC(SCCO)C(CO)O2)c(=O)[nH]c1=O (configuration not stated) | > 100 | < 10 | – | < 10 | <10 | <10 | > 100 | 10 | 10 | – | – | – | – | – | – | – | – | – | –
3 | Cc1cn([C@H]2C[C@H](I)[C@@H](CO)O2)c(=O)[nH]c1=O | > 500 | < 10 | > 90 | < 10 | <10 | <10 | > 500 | – | – | <10 | – | – | – | – | – | – | – | – | –
4 | Cc1cn([C@H]2C[C@@H](OS(C)(=O)=O)[C@@H](CO)O2)c(=O)[nH]c1=O | > 100 | < 10 | – | < 10 | <10 | <10 | > 100 | 10 | – | – | >90 | – | – | – | – | – | – | – | –
5 | CCc1cn(C2CC(F)C(CO)O2)c(=O)[nH]c1=O (configuration not stated) | > 500 | < 10 | < 10 | < 10 | <10 | <10 | > 500 | – | 10 | – | – | – | – | – | – | – | – | – | –
6 | Cc1cn([C@H]2C[C@H](SC#N)[C@@H](CO)O2)c(=O)[nH]c1=O | > 100 | < 10 | > 90 | < 10 | <10 | – | > 100 | – | – | <10 | – | – | – | 10 | – | – | – | – | –
7 | Nc1ncnc2c1ncn2[C@H]1C=C[C@@H](CO)O1 | 40 | < 10 | > 90 | < 10 | <10 | <10 | 52 | – | – | – | <10 | 1.3 | – | – | < 10 | < 10 | – | – | –
8 | Cc1cn([C@H]2C[C@H](OS(C)(=O)=O)[C@@H](CO)O2)c(=O)[nH]c1=O | > 100 | < 10 | < 10 | < 10 | <10 | – | > 100 | – | – | – | >90 | – | – | 10 | – | – | – | – | –
9 | CCc1cn(C2CCC(CO)O2)c(=O)[nH]c1=O (configuration not stated) | – | < 10 | < 10 | < 10 | <10 | <10 | – | – | – | <10 | <10 | – | – | – | < 10 | – | – | – | –
10 | Cc1cn([C@H]2C[C@H](N=[N+]=[N-])[C@@H](CO)O2)c(=O)[nH]c1=O (stereo in doubt; 9k) [ZIDOVUDINE] | – | – | – | < 10 | <10 | <10 | – | – | – | – | <10 | – | – | – | – | – | < 10 | < 10 | –
11 | CCSC1CC(n2cc(C)c(=O)[nH]c2=O)OC1CO (configuration not stated) | > 100 | < 10 | > 90 | < 10 | <10 | – | 100 | – | – | <10 | – | < 1 | – | 10 | – | – | – | – | –
12 | CCc1cn([C@H]2C[C@H](N=[N+]=[N-])[C@@H](CO)O2)c(=O)[nH]c1=O | > 100 | < 10 | > 90 | < 10 | <10 | – | > 100 | – | – | <10 | – | – | – | 10 | – | – | – | – | <10
13 | CCO[C@H]1C[C@H](n2cc(C)c(=O)[nH]c2=O)O[C@@H]1CO | > 100 | < 10 | > 90 | < 10 | <10 | – | > 100 | – | – | <10 | – | – | – | 10 | – | – | – | – | –
14 | Nc1ncnc2c1ncn2[C@H]1C[C@H](O)[C@@H](CO)O1 [DEOXYADENOSINE] | > 100 | < 10 | – | < 10 | <10 | <10 | > 100 | 10 | – | – | <10 | – | – | – | – | – | – | – | –
15 | Cc1cn([C@H]2C[C@H](OCC(=O)[O-])[C@@H](CO)O2)c(=O)[nH]c1=O.[Na+] | > 100 | < 10 | < 10 | < 10 | <10 | <10 | > 100 | – | – | – | <10 | – | – | – | – | – | – | – | –

Continued, in another order:

Row | EC50 (ATH-8 cell line [9]) [µM] | Structure (SMILES) | Toxicity (MT4 [1]) [%] | Toxicity (MT4 [2]) [%] | Toxicity (MT4 [3]) [%] | Protection (MT4 [4]) [%] | Protection (MT4 [5]) [%] | IC50 (ATH-8 cell line [6]) [µM] | Toxicity (MT4 [7]) [%] | Protection (MT4 [8]) [%] | Protection (MT4 [10]) [%] | Protection (MT4 [11]) [%] | selectivity ratio [12] | Protection (MT4 [13]) [%] | Protection (MT4 [14]) [%] | Toxicity (MT4 [15]) [%] | Toxicity (MT4 [16]) [%] | Toxicity (MT4 [1]; 5 µM) [%] | Toxicity (MT4 [2]; 125 µM) [%] | Protection (MT4 [17]) [%]
16 | 0.3 | Nc1ccn([C@H]2C=C[C@@H](CO)O2)c(=O)n1 | < 10 | > 90 | < 10 | – | >90 | 30 | – | – | <10 | – | 100 | 40 | – | – | – | – | – | –
17 | 400 | Nc1ccn(C2CC3OCC3O2)c(=O)n1 (configuration not stated) | < 10 | < 10 | < 10 | <10 | <10 | > 500 | – | 10 | – | – | > 1.2 | – | – | – | – | – | – | –
18 | > 500 | Cc1cn(C2CC(Br)C(CO)O2)c(=O)[nH]c1=O (configuration not stated) | < 10 | > 90 | < 10 | <10 | – | 180 | – | – | <10 | – | < 0.4 | – | 10 | – | – | – | – | –
19 | > 100 | CNc1nc(=O)n(C2CC(N=[N+]=[N-])C(CO)O2)cc1C (configuration not stated) | < 10 | < 10 | < 10 | <10 | – | > 100 | – | – | – | >90 | – | – | 10 | – | – | – | – | –
20 | > 100 | O=c1ccn([C@H]2C=C[C@@H](CO)O2)c(=O)[nH]1 | < 10 | > 90 | < 10 | <10 | <10 | 107 | – | – | <10 | – | < 1.1 | – | – | – | – | – | – | –
21 | > 500 | Cc1cn(C2CC(Cl)C(CO)O2)c(=O)[nH]c1=O (configuration not stated) | < 10 | > 90 | < 10 | <10 | – | > 500 | – | – | <10 | – | – | – | 10 | – | – | – | – | –
22 | 0.2 | Nc1ccn([C@H]2CC[C@@H](CO)O2)c(=O)n1 [ZALCITABINE] | < 10 | > 90 | < 10 | – | >90 | 35 | – | – | <10 | – | 175 | 40 | – | – | – | – | – | –
23 | > 500 | O=c1ccn(C2CCC(CO)O2)c(=O)[nH]1 (configuration not stated) | < 10 | < 10 | < 10 | <10 | <10 | > 500 | – | – | – | >90 | – | – | – | – | – | – | – | –
